Experimental data taken from ChEMBL document CHEMBL1127684, “Enkephalin analogs as systemically active antinociceptive agents: O- and N-alkylated derivatives of the dipeptide amide L-2,6-dimethyltyrosyl-N-(3-phenylpropyl)-D-alaninamide” (J Med Chem, 1994).
Activity calls are given as the source filed them. The calls are words filed in the database; no cut-off is given here.

How the values were obtained:
Mus musculus [1] = test: Effective dose administered intragastricly in mouse writhing assay; No significant inhibition at 10 mg/kg, the highest dose tested; assay type: functional, organism-based; set-up: dose 10 mg/kg
Opioid receptor = Opioid receptor (Rattus norvegicus, UniProt P33533+P34975+P33535); test: Affinity for the opioid receptor by displacement of tritiated naloxone from rat brain membranes.; assay type: cell membranes, Membrane
Procedure, shortened: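 Rat brain membranes with the cerebellum removed. Competition against [3H]naloxone as a nonselective opioid label, with the radioligand at or near its Kd. Reported as IC50 (nM).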

Mus musculus [2] = test: Effective dose administered subcutaneously in mouse writhing assay; No significant inhibition at 10 mg/kg, the highest dose tested; assay type: functional, organism-based; set-up: dose 10 mg/kg
Procedure, shortened: (§1)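 Mouse phenylbenzoquinone-induced abdominal stretch (writhing) assay with subcutaneous dosing. […] 10 mg/kg was the highest dose tested.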

Mus musculus [3] = test: Effective dose administered subcutaneously in mouse writhing assay; assay type: functional; procedure, shortened: as §1
Mus musculus [4] = test: Effective dose administered subcutaneously in mouse writhing assay; not significant; assay type: functional, organism-based; procedure, shortened: as §1
Mus musculus [5] = test: Effective dose administered intragastricly in mouse writhing assay; assay type: functional; details: po
[6] = target: T1, Delta-type opioid receptor (Rattus norvegicus, UniProt P33533); test: Displacement of [3H]DSLET from rat brain membrane delta opioid receptor
Procedure, shortened: (§2)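 Forebrain membranes from male Sprague-Dawley rats (150–300 g, cerebellum and hindbrain removed), washed and preincubated 1 h at 25 °C. Binding run in triplicate at 37 °C in 50 mM Tris/HCl pH 7.4, ~1 mg/mL protein, [3H]DSLET 1.0 nM, with varying compound concentrations. Nonspecific binding defined with 10 μM levorphanol. IC50 taken from log-logit plots of concentration vs percent displacement.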

Mu-type opioid receptor [7] = target: T2, Mu-type opioid receptor (Rattus norvegicus, UniProt P33535); test: Inhibitory concentration was evaluated against mu opioid receptor by the displacement of tritiated DAMGO from rat brain membranes; assay type: cell membranes, Membrane
Procedure, shortened: as §2, with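 “[3H]DAMGO 2.0” for “[3H]DSLET 1.0”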

[8] = target: Kappa-type opioid receptor (Rattus norvegicus, UniProt P34975); test: Inhibitory concentration was evaluated against kappa opioid receptor by displacement of tritiated U-69593 from rat brain membranes; assay type: cell membranes, Membrane
Mu-type opioid receptor [9] = target: T2, Mu-type opioid receptor; test: Affinity for mu opioid receptor was measured by displacement of tritiated DAMGO from rat brain membranes; assay type: cell membranes, Membrane
Procedure, shortened: as §2, with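 “[3H]DAMGO 2.0” for “[3H]DSLET 1.0”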

[10] = target: T1, Delta-type opioid receptor; test: (§3) Inhibitory concentration was evaluated against delta opioid receptor by the displacement of tritiated DSLET from rat brain membranes; assay type: cell membranes, Membrane; procedure, shortened: as §2
[11] = target: T1, Delta-type opioid receptor; test: as §3; assay type: functional, cell membranes, Membrane; procedure, shortened: as §2
[12] = Mus musculus, sc, read-out: ED50

T1 sequence (P33533 whole entry): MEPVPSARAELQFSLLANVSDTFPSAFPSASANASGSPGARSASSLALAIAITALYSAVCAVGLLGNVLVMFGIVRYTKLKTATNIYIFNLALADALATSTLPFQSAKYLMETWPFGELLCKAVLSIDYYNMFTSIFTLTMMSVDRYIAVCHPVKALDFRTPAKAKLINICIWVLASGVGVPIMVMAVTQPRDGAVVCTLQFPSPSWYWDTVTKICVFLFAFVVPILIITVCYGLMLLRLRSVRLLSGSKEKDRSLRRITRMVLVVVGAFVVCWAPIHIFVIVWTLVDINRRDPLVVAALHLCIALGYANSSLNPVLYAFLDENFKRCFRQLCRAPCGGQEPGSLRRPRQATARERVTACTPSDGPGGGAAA
Chain of Kappa-type opioid receptor (P34975 whole entry): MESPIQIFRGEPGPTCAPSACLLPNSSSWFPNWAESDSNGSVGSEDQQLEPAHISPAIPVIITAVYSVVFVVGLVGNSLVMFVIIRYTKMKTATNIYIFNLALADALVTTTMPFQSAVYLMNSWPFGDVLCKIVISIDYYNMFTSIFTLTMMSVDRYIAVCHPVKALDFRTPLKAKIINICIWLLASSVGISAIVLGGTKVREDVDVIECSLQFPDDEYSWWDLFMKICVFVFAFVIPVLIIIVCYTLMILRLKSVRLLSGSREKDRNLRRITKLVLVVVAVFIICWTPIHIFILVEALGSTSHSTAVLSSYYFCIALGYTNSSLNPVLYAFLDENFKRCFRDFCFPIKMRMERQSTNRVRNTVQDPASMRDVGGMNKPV
T2 sequence (P33535 whole entry): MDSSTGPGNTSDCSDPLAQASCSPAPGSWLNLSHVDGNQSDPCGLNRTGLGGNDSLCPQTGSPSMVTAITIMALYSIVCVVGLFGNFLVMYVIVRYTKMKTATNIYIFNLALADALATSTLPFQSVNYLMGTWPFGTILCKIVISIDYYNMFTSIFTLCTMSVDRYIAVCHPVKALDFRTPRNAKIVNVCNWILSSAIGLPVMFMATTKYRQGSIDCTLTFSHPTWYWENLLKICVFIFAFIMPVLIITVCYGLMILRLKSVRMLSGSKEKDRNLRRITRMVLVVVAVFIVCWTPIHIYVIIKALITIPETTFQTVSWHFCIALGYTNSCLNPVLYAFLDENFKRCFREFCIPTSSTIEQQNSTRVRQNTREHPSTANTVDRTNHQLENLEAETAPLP

| Compound | ED50 (Mus musculus [1]) | IC50 (Opioid receptor) | ED50 (Mus musculus [2]) | ED50 (Mus musculus [3]; [12]) | ED50 (Mus musculus [5]) | IC50 [6] | IC50 (Mu-type opioid receptor [9]) | further results |
| --- | --- | --- | --- | --- | --- | --- | --- | --- |
| CN[C@H](Cc1c(C)cc(O)cc1C)C(=O)N[C@H](C)C(=O)NCCCc1ccccc1 | inactive | 1800 nM | inactive |  |  |  |  |  |
| Cc1cc(O)cc(C)c1CC(N)C(=O)N(CC1CC1)[C@H](C)C(=O)NCCCc1ccccc1 (some centres not stated) | inactive | 10 nM |  | 2.4 mg/kg |  |  |  |  |
| C=CCN(C(=O)C(N)Cc1c(C)cc(O)cc1C)[C@H](C)C(=O)NCCCc1ccccc1 (some centres not stated) | inactive | 1.3 nM |  | 0.7 mg/kg |  |  |  |  |
| Cc1cc(O)cc(C)c1C[C@H](N)C(=O)N(CC1CC1)[C@H](C)C(=O)NCCCc1ccccc1 (stereo in doubt; 18b) [listing 1 of 2 here] | inactive |  |  |  |  |  |  |  |
| C=CCN(C(=O)[C@@H](N)Cc1c(C)cc(O)cc1C)[C@H](C)C(=O)NCCCc1ccccc1 | inactive | 280 nM |  |  |  |  |  | ED50 (Mus musculus [4]): inactive |
| Cc1cc(OCc2ccc(C(C)(C)C)cc2)cc(C)c1CC(N)C(=O)N[C@H](C)C(=O)NCCCc1ccccc1 (some centres not stated) | inactive | 0.5 nM | inactive |  |  |  |  |  |
| C=CCOc1cc(C)c(CC(N)C(=O)N[C@H](C)C(=O)NCCCc2ccccc2)c(C)c1 (some centres not stated) |  |  |  | 12.4 mg/kg | 14.9 mg/kg | 600 nM |  |  |
| Cc1cc(OCc2ccccc2)cc(C)c1C[C@H](N)C(=O)N[C@H](C)C(=O)NCCCc1ccccc1 |  | 360 nM |  | 1.8 mg/kg | 2.4 mg/kg | 55 nM | 4 nM | IC50 (Mu-type opioid receptor [7]): 0.92 nM; IC50 [8]: 2520 nM; IC50 [10]: 133 nM |
| CCOc1cc(C)c(CC(N)C(=O)N[C@H](C)C(=O)NCCCc2ccccc2)c(C)c1 (some centres not stated) | inactive | 130 nM | inactive |  |  |  |  |  |
| Cc1cc(OCc2ccc([N+](=O)[O-])cc2)cc(C)c1CC(N)C(=O)N[C@H](C)C(=O)NCCCc1ccccc1 (some centres not stated) |  | 2.9 nM |  | 2.3 mg/kg | 6.8 mg/kg | 127 nM | 3.5 nM |  |
| CN[C@@H](Cc1c(C)cc(O)cc1C)C(=O)N[C@H](C)C(=O)NCCCc1ccccc1 | inactive | 140 nM | inactive |  |  |  |  |  |
| COc1cc(C)c(C[C@H](N)C(=O)N[C@H](C)C(=O)NCCCc2ccccc2)c(C)c1 (stereo in doubt; 20b) [listing 1 of 2 here] |  | 50 nM |  |  |  | > 1000 nM | 57 nM | IC50 (Mu-type opioid receptor [7]): 32 nM; IC50 [8]: 19800 nM; ED50 (Mus musculus [3]): 0.7 mg/kg; IC50 [10]: 2090 nM |
| Cc1cc(OCc2ccc(F)cc2)cc(C)c1CC(N)C(=O)N[C@H](C)C(=O)NCCCc1ccccc1 (some centres not stated) | inactive | 18 nM |  | 2.7 mg/kg |  | 385 nM | 17.5 nM | IC50 [11]: 367 nM; IC50 (Mu-type opioid receptor [7]): 8.73 nM; IC50 [8]: 10800 nM |
| CNC(Cc1c(C)cc(OCc2ccccc2)cc1C)C(=O)N[C@H](C)C(=O)NCCCc1ccccc1 (some centres not stated) | inactive | 53 nM |  | ~10 mg/kg |  |  |  |  |
| Cc1cc(O)cc(C)c1C[C@H](N)C(=O)N(C)[C@H](C)C(=O)NCCCc1ccccc1 |  |  |  | 0.07 mg/kg | 3.1 mg/kg | 4.4 nM | 0.1 nM | IC50 (Mu-type opioid receptor [7]): 0.2 nM; IC50 [8]: 316 nM; IC50 [10]: 8 nM |
| Cc1cc(O)cc(C)c1CC(N)C(=O)N[C@H](C)C(=O)NCCCc1ccccc1 (some centres not stated) |  | 0.1 nM |  | 0.5 mg/kg | 2 mg/kg | 8.6 nM | 0.2 nM | IC50 (Mu-type opioid receptor [7]): 0.13 nM; IC50 [8]: 221 nM; IC50 [10]: 9.57 nM |
| Cc1cc(OCc2ccc(C#N)cc2)cc(C)c1CC(N)C(=O)N[C@H](C)C(=O)NCCCc1ccccc1 (some centres not stated) | inactive | 17 nM | inactive |  |  | > 1000 nM | 28.6 nM |  |
| COc1cc(C)c(C[C@H](N)C(=O)N[C@H](C)C(=O)NCCCc2ccccc2)c(C)c1 (stereo in doubt; 20c) |  | 420 nM |  |  | 2.7 mg/kg |  |  | ED50 (Mus musculus [3]): 3.5 mg/kg |
| COc1cc(C)c(C[C@H](N)C(=O)N[C@H](C)C(=O)NCCCc2ccccc2)c(C)c1 (stereo in doubt; 20b) [listing 2 of 2 here] | inactive |  |  |  |  |  |  |  |
| COc1cc(C)c(CC(N)C(=O)N[C@H](C)C(=O)NCCCc2ccccc2)c(C)c1 (some centres not stated) |  | 290 nM |  | 4.3 mg/kg | 2.3 mg/kg |  |  |  |
| Cc1cc(O)cc(C)c1CC(C)(N)C(=O)N[C@H](C)C(=O)NCCCc1ccccc1 (some centres not stated) |  | 150 nM |  | 3 mg/kg | 3.7 mg/kg | 64 nM | 2 nM | IC50 (Mu-type opioid receptor [7]): 1.1 nM; IC50 [8]: 1380 nM; IC50 [10]: 124 nM |
| Cc1cc(O)cc(C)c1CC(N)C(=O)N(C)[C@H](C)C(=O)NCCCc1ccccc1 (some centres not stated) |  | 0.6 nM |  | 1.7 mg/kg | 1.3 mg/kg |  |  |  |
| Cc1cc(O)cc(C)c1C[C@H](N)C(=O)N(CC1CC1)[C@H](C)C(=O)NCCCc1ccccc1 (stereo in doubt; 18c) [listing 1 of 2 here] |  |  |  |  |  | 409 nM | 23.7 nM |  |
| Cc1cc(O)cc(C)c1C[C@H](N)C(=O)N(CC1CC1)[C@H](C)C(=O)NCCCc1ccccc1 (stereo in doubt; 18c) [listing 2 of 2 here] | inactive |  | inactive |  |  |  |  |  |
| Cc1cc(O)cc(C)c1CC(N)C(=O)N[C@H](C)C(=O)N(C)CCCc1ccccc1 (some centres not stated) | inactive | 300 nM | inactive |  |  |  |  |  |
| Cc1cc(OCc2ccc(C(=O)O)cc2)cc(C)c1CC(N)C(=O)N[C@H](C)C(=O)NCCCc1ccccc1 (some centres not stated) | inactive |  | inactive |  |  | 882 nM | 12.3 nM |  |
| Cc1cc(OCc2ccc(C(=O)O)cc2)cc(C)c1C[C@H](N)C(=O)N[C@H](C)C(=O)NCCCc1ccccc1 | inactive | 83 nM | inactive |  |  |  |  |  |
| Cc1cc(O)cc(C)c1C[C@H](N)C(=O)N(CC1CC1)[C@H](C)C(=O)NCCCc1ccccc1 (stereo in doubt; 18b) [listing 2 of 2 here] |  |  |  | 0.5 mg/kg |  | 9.4 nM | 0.4 nM | IC50 (Mu-type opioid receptor [7]): 0.5 nM; IC50 [8]: 1000 nM; IC50 [10]: 10 nM |
| Cc1cc(OCc2ccccc2)cc(C)c1C[C@@H](N)C(=O)N[C@H](C)C(=O)NCCCc1ccccc1 |  | 22 nM |  | 2.3 mg/kg | 12.9 mg/kg |  |  | IC50 (Mu-type opioid receptor [7]): 44.7 nM; IC50 [8]: 17500 nM; IC50 [10]: 1800 nM |
| Cc1ccccc1COc1cc(C)c(CC(N)C(=O)N[C@H](C)C(=O)NCCCc2ccccc2)c(C)c1 (some centres not stated) | inactive |  | inactive |  |  |  |  |  |
